Results taken from ChEMBL document CHEMBL1138071, “Design and synthesis of noncompetitive metabotropic glutamate receptor subtype 5 antagonists” (Bioorg Med Chem Lett, 2006).
Calls of active or inactive are those of the source. No cut-off for these calls is given here.

How the values were obtained:
[1] = molecular target: Metabotropic glutamate receptor 5 (Rattus norvegicus, UniProt P31424); test: Inhibition of [3H]MPEP binding to mGluR5 in rat brain membrane; format: cell membranes
Summary of the method: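 Rat brain membranes spun twice at 30,000g for 10 min, resuspended in ice-cold 50 mM Tris–HCl pH 7.0 with 1% BSA. Displacement by 10 drug concentrations run three times. Incubated 2.5 h at 4 °C to steady state, then filtered over PEI-presoaked glass-fibre filters.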

[2] = molecular target: Metabotropic glutamate receptor 5 (Homo sapiens, UniProt P41594); test: Antagonist activity against mGluR5 expressed in CHO cells assessed as inhibition of agonist-induced phosphoinositide hydrolysis; format: functional, cell-based
[3] = molecular target: Metabotropic glutamate receptor 5 (Rattus norvegicus) (UniProt P31424); test: Inhibition of [3H]MPEP binding to mGluR5 in rat brain membrane at 100 uM; format: cell membranes
[4] = molecular target: Metabotropic glutamate receptor 5 (Rattus norvegicus) (UniProt P31424); details: Brain, Membrane, 10 uM

Sequence of Metabotropic glutamate receptor 5 (Homo sapiens, UniProt P41594) (P41594 whole entry): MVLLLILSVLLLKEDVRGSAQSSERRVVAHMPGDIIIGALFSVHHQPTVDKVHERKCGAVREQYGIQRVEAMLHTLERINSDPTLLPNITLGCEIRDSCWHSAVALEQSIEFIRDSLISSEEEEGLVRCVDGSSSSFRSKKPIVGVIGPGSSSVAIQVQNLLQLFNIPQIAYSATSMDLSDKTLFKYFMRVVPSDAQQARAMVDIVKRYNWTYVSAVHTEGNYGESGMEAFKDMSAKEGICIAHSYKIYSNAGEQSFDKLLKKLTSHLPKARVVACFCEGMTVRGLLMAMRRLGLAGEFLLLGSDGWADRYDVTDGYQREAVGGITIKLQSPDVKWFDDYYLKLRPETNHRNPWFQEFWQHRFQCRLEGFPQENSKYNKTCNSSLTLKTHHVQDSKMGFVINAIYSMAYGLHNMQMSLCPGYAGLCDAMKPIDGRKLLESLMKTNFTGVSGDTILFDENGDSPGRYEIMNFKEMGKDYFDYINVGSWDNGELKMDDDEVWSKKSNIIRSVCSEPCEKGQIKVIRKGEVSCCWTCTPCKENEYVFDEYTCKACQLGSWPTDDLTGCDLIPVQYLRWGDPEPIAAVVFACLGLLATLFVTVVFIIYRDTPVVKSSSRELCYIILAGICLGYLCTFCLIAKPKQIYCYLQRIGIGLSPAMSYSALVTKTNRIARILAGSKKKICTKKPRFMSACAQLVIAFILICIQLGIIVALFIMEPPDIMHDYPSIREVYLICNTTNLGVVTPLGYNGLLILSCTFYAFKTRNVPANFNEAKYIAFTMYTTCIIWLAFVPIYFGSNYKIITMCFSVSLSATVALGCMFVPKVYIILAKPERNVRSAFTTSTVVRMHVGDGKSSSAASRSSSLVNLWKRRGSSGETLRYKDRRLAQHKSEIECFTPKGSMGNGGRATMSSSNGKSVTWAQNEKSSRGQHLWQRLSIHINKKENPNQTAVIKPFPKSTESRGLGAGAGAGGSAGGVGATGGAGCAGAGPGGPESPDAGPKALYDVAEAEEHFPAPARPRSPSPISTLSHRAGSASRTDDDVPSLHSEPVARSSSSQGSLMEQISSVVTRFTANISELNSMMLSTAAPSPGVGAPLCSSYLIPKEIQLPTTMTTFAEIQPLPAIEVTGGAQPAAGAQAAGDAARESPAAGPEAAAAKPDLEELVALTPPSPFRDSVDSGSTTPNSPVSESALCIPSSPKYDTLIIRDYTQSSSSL
Sequence of Metabotropic glutamate receptor 5 (Rattus norvegicus, UniProt P31424) (P31424 whole entry): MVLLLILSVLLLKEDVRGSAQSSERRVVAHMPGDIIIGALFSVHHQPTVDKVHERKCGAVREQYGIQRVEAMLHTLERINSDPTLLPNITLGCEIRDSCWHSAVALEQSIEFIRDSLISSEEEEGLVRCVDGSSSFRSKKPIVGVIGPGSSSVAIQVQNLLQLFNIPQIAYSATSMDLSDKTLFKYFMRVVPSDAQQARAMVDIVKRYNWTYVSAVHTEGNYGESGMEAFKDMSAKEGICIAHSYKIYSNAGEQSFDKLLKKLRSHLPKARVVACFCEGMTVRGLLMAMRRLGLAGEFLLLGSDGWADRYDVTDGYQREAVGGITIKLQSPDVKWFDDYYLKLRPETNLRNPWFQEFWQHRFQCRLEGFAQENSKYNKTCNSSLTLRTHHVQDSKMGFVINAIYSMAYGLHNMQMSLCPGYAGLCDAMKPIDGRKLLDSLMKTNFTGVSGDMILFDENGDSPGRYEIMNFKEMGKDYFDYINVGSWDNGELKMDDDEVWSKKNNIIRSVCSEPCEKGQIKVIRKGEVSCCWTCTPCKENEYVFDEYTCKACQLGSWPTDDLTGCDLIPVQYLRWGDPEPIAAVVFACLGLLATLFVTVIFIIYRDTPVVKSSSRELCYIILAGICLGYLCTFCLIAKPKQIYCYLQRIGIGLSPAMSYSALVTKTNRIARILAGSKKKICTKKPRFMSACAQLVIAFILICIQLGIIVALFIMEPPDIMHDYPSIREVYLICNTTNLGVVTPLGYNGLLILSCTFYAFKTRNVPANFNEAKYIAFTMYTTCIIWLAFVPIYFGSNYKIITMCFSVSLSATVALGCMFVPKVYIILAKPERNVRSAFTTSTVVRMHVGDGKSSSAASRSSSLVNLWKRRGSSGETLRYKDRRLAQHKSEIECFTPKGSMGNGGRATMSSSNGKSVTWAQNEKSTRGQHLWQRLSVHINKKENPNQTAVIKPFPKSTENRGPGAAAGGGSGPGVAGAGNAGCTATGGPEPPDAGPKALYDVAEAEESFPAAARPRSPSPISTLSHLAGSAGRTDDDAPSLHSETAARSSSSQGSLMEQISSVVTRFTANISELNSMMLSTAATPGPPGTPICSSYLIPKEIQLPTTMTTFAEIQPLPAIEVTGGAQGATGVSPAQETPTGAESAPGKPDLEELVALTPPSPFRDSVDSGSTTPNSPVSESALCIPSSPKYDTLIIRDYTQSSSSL
Sequence of Metabotropic glutamate receptor 5 (Rattus norvegicus) (P31424 21-1203 limits assumed): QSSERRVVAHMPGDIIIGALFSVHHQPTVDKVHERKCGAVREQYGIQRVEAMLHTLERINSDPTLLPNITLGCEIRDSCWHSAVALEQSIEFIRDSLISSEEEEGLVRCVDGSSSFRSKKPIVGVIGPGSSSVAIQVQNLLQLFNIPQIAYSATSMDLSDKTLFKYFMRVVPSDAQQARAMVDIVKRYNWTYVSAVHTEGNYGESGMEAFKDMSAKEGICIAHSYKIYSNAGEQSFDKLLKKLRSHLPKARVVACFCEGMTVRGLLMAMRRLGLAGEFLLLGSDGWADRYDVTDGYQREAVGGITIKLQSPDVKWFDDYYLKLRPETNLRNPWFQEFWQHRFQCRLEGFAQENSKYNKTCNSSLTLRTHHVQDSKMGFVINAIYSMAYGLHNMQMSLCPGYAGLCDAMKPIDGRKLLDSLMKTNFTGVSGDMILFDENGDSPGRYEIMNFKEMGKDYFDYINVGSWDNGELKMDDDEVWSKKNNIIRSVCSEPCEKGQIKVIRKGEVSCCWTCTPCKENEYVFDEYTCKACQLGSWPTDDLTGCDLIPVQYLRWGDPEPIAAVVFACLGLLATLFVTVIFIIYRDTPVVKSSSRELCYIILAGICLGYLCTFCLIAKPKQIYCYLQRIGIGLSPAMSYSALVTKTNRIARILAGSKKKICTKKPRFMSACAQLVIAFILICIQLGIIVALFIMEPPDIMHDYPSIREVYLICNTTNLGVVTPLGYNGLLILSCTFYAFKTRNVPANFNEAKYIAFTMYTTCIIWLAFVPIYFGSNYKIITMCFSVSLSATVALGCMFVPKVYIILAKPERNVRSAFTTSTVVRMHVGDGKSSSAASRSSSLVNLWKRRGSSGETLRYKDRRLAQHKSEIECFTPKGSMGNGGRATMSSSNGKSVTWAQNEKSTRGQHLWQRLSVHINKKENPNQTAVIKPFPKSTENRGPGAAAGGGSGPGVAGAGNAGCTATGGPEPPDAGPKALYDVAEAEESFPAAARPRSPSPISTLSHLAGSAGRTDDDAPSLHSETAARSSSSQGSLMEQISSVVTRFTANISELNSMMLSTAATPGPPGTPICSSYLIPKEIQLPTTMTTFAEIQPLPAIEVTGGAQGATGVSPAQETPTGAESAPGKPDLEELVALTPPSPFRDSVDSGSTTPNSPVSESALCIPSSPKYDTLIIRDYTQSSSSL

Row | Compound | IC50 [1] | Activity [3] | also measured
1 | Cc1cccc(NC(=O)c2ccccc2)n1 | 35 µM | – | –
2 | Cc1cccc(C(=O)Nc2cccc(C)n2)c1 | 1.84 µM | – | IC50 [2]: 5.9 µM
3 | Cc1cccc(NC(=O)c2cccnc2)n1 | – | inactive | –
4 | Cc1cccc(NC(=O)C2CCCN(C)C2)n1 (centres undefined) | – | inactive | –
5 | Cc1cccc(NC(=O)C2CCCN(Cc3cccc(Cl)c3)C2)n1 (centres undefined) | – | – | inhibition [3]: 31%
6 | Cc1cccc(NC(=O)c2cccc(I)c2)n1 | 1.08 µM | – | IC50 [2]: 10.8 µM
7 | Cc1cccc(/C=C/c2ccccc2)n1 | 1.08 µM | – | –
8 | Cc1cccc(NCc2ccccc2)n1 | – | inactive | –
9 | COc1cccc(C(=O)Nc2cccc(C)n2)c1 | 9.76 µM | – | IC50 [2]: 46 µM
10 | Cc1cccc(NC(=O)c2cccc(Br)c2)n1 | 0.65 µM | – | IC50 [2]: 5.48 µM
11 | Cc1cccc(NC(=O)c2cccc(C(F)(F)F)c2)n1 | 18.7 µM | – | –
12 | Cc1cccc(NC(=O)c2cccc(OS(C)(=O)=O)c2)n1 | 83.6 µM | – | –
13 | Cc1cccc(NC(=O)c2cccc(C#N)c2)n1 | 0.33 µM | – | IC50 [2]: 5.33 µM
14 | Cc1cccc(NC(=O)c2ccccc2Cl)n1 | – | inactive | –
15 | Cc1cccc(NC(=O)c2cccc(OCc3ccccc3)c2)n1 | 33 µM | – | –
16 | O=C(Nc1ccccn1)c1ccccc1 | 95.4 µM | – | –
17 | Cc1cccc(NC(=O)c2cccc(/C=C/c3ccccc3)c2)n1 | – | inactive | –
18 | Cc1csc(NC(=O)c2cccc(Cl)c2)n1 | 5.49 µM | – | IC50 [2]: 15 µM

Row | Compound | IC50 [1] | Activity [3] | also measured
19 | Cc1cccc(NC(=O)c2cccc(OCCc3ccccc3)c2)n1 | 23.6 µM | – | –
20 | O=C(Nc1cccc(Cl)n1)c1cccc(Cl)c1 | 1.53 µM | – | IC50 [2]: 12.7 µM
21 | Cc1cccc(CNc2ccccc2)n1 | – | inactive | –
22 | Cc1cccc(NC(=O)c2cccc3ccccc23)n1 | 62.8 µM | – | –
23 | Cc1ccc(S(=O)(=O)N2CCCC(C(=O)Nc3cccc(C)n3)C2)cc1 (centres undefined) | – | – | inhibition [3]: 31%
24 | COc1cccc(C(=O)Nc2nc(C)cs2)c1 | 9.1 µM | – | –
25 | Cc1csc(NC(=O)c2cccnc2)n1 | – | inactive | –
26 | Cc1cccc(NC(=O)c2cccc(-c3ccccc3)c2)n1 | 7.3 µM | – | IC50 [2]: 18.3 µM
27 | Cc1cccc(NC(=O)c2cccc(Oc3ccccc3)c2)n1 | 57 µM | – | –
28 | Cc1ccc(S(=O)(=O)Nc2cccc(C)n2)cc1 | – | inactive | –
29 | Cc1cccc(NC(=O)c2cccc(S(C)(=O)=O)c2)n1 | – | inactive | –
30 | Cc1csc(NC(=O)c2ccccc2)n1 | 65 µM | – | –
31 | Cc1cccc(NC(=O)c2ccc3ccccc3c2)n1 | – | inactive | –
32 | Cc1cccc(NC(=O)c2ccc(Cl)cc2)n1 | – | inactive | –
33 | Cc1ccc(O)c(/N=N/c2ccccc2)n1 | 1.17 µM | – | –
34 | Cc1cccc(NC(=O)C2CCCN(Cc3ccccc3)C2)n1 (centres undefined) | – | – | inhibition [3]: 14%
35 | Cc1cccc(NC(=O)c2cccc(Cl)c2)n1 | 1.73 µM | – | inhibition [4]: 66%
